High-throughput results (PubChem BioAssay)
Shown are actives, neighbours in structure and some others; about 4.3% of the full set was active somewhere.
MC4R antagonist = blocks human MC4R cAMP signaling | P32245 | hit rate 0.48% among 360,000 | MC4R-expressing cells, MTII-stimulated cAMP, LANCE TR-FRET | inhibition, % at 6.5 µM;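 active = inhibition above its plate's cutoff, the mean of tested wells on that plate plus 3 SD, cut at about 29% in these data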;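 note: 0% = Melanotan II alone and 100% = Melanotan II plus saturating MCL0020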
Target sequence (P32245 whole entry, looked up): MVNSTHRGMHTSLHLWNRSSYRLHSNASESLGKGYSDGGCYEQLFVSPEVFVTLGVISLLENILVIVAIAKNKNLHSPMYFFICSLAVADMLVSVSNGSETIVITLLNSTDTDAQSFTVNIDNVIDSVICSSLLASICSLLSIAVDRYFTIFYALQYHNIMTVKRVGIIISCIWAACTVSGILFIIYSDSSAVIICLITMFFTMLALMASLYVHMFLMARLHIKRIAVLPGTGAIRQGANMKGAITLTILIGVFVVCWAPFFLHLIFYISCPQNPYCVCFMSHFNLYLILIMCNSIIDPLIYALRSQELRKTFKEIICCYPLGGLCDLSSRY
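Assay system: U2OS-MC4R stable cell line; Also added: Melanotan II; Technique: Eu-cAMP/anti-cAMP TR-FRET, emission 671 nm; Times: 30-min compound, 1-h challenge, 1-h detection, room temperature.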
TAAR1 agonist = human TAAR1 agonism; CHO RD-HGA16 TAAR1, Fluo-8 calcium fluorescence; vehicle wells 0%, saturating PEA agonist 100%; activation, % at 3 µM; hit rate 0.99% among 360,000; AID 624467;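 active = activation above the mean activation of all test compounds in the run plus 3 SD, cut at about 38% in these data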
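Assay system: CHO-derived RD-HGA16 cells with stable Gα16 and human TAAR1; timing: 17-24 h seeding, 75 min 37 °C dye, 30 min RT; read-out: % activation from peak over basal fluorescence ratio, DMSO-to-PEA scaled; measured by: kinetic Fluo-8 calcium fluorescence; benchmarks: low control DMSO, high control PEA (EC100); doses: 3 µM single concentration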
Beta2AR agonist = activates human beta-2 adrenergic receptor causing internalization. P07550. Am2.2-beta2AR cells, FAP receptor internalization, flow cytometry. response, % (test concentration not listed). hit rate 0.43% among 340,000. AID 504454;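 active = response above a set limit, near 3 SD of response in nonfluorescent compounds, cut at about 42% in these data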
MC4R ag barr = activates human MC4R beta-arrestin recruitment; U2OS MC4R beta-arrestin complementation, luminescence; percent of melanotan II response, DMSO zero; activation, % at 8.9 µM; hit rate 0.98% among 360,000; AID 540308;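 active = activation above a per-plate cutoff, the mean activation of sample wells on that plate plus 3 SD, cut at about 8% in these data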
m5-HT2A agonist = activates the mouse 5-HT2A serotonin receptor; CHO-K1 mHTR2A beta-arrestin complementation, luminescence; percent of 30 µM serotonin response; activation, % at 7.6 µM; hit rate 0.66% among 360,000; AID 624169;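 active = activation above a run cutoff, the mean activation of all tested compounds plus 3 SD, cut at about 14% in these data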;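 note: 0% = plate median of compound wells and 100% = 30 µM serotonin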
TAAR1 antagonist = human TAAR1 antagonism; CHO RD-HGA16 TAAR1, Fluo-8 calcium fluorescence, antagonist; inhibition, % at 3 µM; hit rate 1.5% among 360,000; AID 624466;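 active = inhibition above a per-plate cutoff, the mean inhibition of test compounds on that plate plus 3 SD, cut at about 49% in these data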;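 note: 0% = DMSO plus EC80 beta-PEA response and 100% = DMSO alone without agonist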
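Test system: hTAAR1-expressing CHO RD-HGA16 cells, Gα16-coupled; Probe or stimulus: EC80 β-phenethylamine stimulus; Compound dosing: single nominal final test compound concentration of 3 µM; Timing: 140 s kinetic read after compound, 140 s after agonist; Signal: Fluo-8 calcium-sensitive fluorescence; Measure: % inhibition of agonist calcium response; Controls: DMSO and EC80 PEA controls.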
TAAR1 ag confirm = confirmation of human TAAR1 agonists; shares compounds with TAAR1 agonist; CHO RD-HGA16 TAAR1, Fluo-8 calcium fluorescence; scaled: DMSO 0%, maximal phenethylamine 100%; activation, % at 3 µM; hit rate 82% among 2,400;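 active = activation above a cutoff set at the run's mean compound activation plus 3 SD, cut at about 39% in these data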
Ga16 ag counter = nonselective agonism, TAAR1 counter-screen. shares compounds with TAAR1 agonist. activation, % at 3 µM. CHO-Ga16 parental, Fluo-8 calcium fluorescence; normalized to maximal ATP response, DMSO zero. hit rate 50% among 2,400;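 active = activation above the run cutoff, the mean activation over all tested wells plus 3 SD, cut at about 12% in these data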;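 note: 0% = DMSO wells and 100% = maximal ATP response on the peak over basal ratio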
TAAR1 desens = human TAAR1 agonist that also desensitizes the receptor; shares compounds with TAAR1 agonist; CHO RD-HGA16 hTAAR1, Fluo-8 calcium, beta-PEA response inhibition; inhibition, % at 3 µM; hit rate 46% among 2,400; AID 651951;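 active = inhibition above the run cutoff, the mean inhibition of all test compounds plus 3 SD, cut at about 49% in these data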;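 note: beta-PEA stimulus applied at its EC80; loss of beta-PEA calcium signal after compound pretreatment read as receptor desensitization; 0% = DMSO with beta-PEA at EC80 and 100% = DMSO alone without agonist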
Ga16 nonsel ant = nonselective Ga16 antagonist in TAAR1 agonist counter-screen. shares compounds with TAAR1 agonist. CHO-Ga16 ATP-induced calcium, Fluo-8 fluorescence. hit rate 39% among 2,400. inhibition, % at 3 µM;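 active = inhibition above the plate's mean compound inhibition plus 3 SD, computed per plate, cut at about 22% in these data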;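 note: 0% = EC80 ATP with DMSO and 100% = DMSO wells without ATP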
An asterisk follows results filed as active; . = no result shown.

SMILES	MC4R antagonist	TAAR1 agonist	Beta2AR agonist	MC4R ag barr	m5-HT2A agonist	TAAR1 antagonist	TAAR1 ag confirm	Ga16 ag counter	TAAR1 desens	Ga16 nonsel ant
O=C(c1ccc(CN2CCc3ccccc3C2)cc1)N1CCc2ccccc2C1	-1	67*	-2	-1	-1	-11	64*	2	18	12
O=C(COC(=O)c1ccccc1NCCO)NCC1CCCCC1	4	2	-7	-1	1	-10	.	.	.	.
Cc1oc(-c2ccccc2Cl)nc1CS(=O)(=O)CC(=O)NCCc1ccccc1	1	72*	-6	0	2	50*	85*	4	72*	6
COc1ccc(C(=O)N/N=C/c2sc3ccccc3c2O)cc1	-1	.	3	-2	-4	.	.	.	.	.
COC(=O)C1=C(C)N(Cc2cccc(C(F)(F)F)c2)C(=NCc2ccc(OC)cc2)NC1c1cccc(F)c1 (configuration not stated)	.	43*	.	.	.	55*	42*	24*	51*	42*
COc1cccc(Nc2nc(C(C)N)cs2)n1 (configuration not stated)	-4	85*	.	-2	4	77*	94*	1	79*	6
C[C@H]1CN[C@H](CCO)/C1=C\c1ccccc1	2	47*	-7	0	4	7	61*	0	18	10
C=CCC[C@@H](Cc1ccc(F)cc1)C(=O)OC[C@H](Cc1c[nH]c2ccccc12)NC(=O)[C@@H](CC=C)CC(=O)NCCO	13	74*	2	-2	-2	80*	52*	30*	76*	51*
COCCNC(=S)N(C)[C@H]1C[C@H]2c3cc(Oc4ccccc4C)ccc3CCN2C(=O)[C@H]1[C@H](C)O	11	8	.	1	0	-3	.	.	.	.
O=C(NCCc1ccccc1)c1coc(=O)c(Br)c1	-6	87*	16	0	0	80*	94*	1	80*	8
C#C[C@]1(O)CCC2C3CCC4=Cc5oncc5CC4(C)C3CCC21C (some centres not stated)	10	62*	11	1	4	76*	60*	43*	54*	36*
Cc1nc2ccccn2c1C(=O)N/N=C/c1cc(C)n(-c2ccc(Cl)cc2)c1C	-7	8	-18	-2	-7	16	.	.	.	.
Cc1cc(O)ccc1Nc1cc(-c2cccc(N)c2)ncn1	9	2	.	1	-3	-9	.	.	.	.
COC(=O)C1C(=O)N(S(=O)(=O)c2ccc([N+](=O)[O-])cc2)c2ccccc21 (configuration not stated)	.	3	.	.	0	-2	.	.	.	.
Clc1ccc(-c2csc(NCC3CCCO3)n2)cc1 (configuration not stated)	.	0	.	.	.	-17	.	.	.	.
Cc1cc(C)c(O)c(NC(=S)NC(=O)Cc2ccccc2)c1	6	95*	0	0	-1	72*	85*	48*	54*	37*
CC(OC(=O)c1ccc(O)cc1)C(=O)Nc1nc(-c2ccccc2)cs1 (configuration not stated)	8	9	4	2	1	18	.	.	.	.
Nc1nc(N)c(N=O)c(Nc2cccc(Cl)c2)n1	.	68*	.	.	-4	-16	128*	48*	53*	-5
COCCCn1cc(CN2CC(N3CCN(Cc4cccc(C)c4)CC3)CS2(=O)=O)nn1 (configuration not stated)	.	3	.	.	3	4	.	.	.	.
Cc1ccccc1-c1cccc([C@@H]2C[C@H]3[C@H](CON3C)CN2Cc2ccccc2)c1	12	2	2	0	-9	7	.	.	.	.
